According to ChEMBL document CHEMBL1153852, “Steroidal lactones as inhibitors of 17beta-hydroxysteroid dehydrogenase type 5: chemical synthesis, enzyme inhibitory activity, and assessment of estrogenic and androgenic activities” (Eur J Med Chem, 2009):

How the values were obtained:
[1] = target: T1, Androgen receptor (Rattus norvegicus) (UniProt P15207); assay: Binding affinity to rat ventral prostate androgen receptor at 1 uM; type: tissue-based; details: Prostate gland
T1 sequence (whole entry): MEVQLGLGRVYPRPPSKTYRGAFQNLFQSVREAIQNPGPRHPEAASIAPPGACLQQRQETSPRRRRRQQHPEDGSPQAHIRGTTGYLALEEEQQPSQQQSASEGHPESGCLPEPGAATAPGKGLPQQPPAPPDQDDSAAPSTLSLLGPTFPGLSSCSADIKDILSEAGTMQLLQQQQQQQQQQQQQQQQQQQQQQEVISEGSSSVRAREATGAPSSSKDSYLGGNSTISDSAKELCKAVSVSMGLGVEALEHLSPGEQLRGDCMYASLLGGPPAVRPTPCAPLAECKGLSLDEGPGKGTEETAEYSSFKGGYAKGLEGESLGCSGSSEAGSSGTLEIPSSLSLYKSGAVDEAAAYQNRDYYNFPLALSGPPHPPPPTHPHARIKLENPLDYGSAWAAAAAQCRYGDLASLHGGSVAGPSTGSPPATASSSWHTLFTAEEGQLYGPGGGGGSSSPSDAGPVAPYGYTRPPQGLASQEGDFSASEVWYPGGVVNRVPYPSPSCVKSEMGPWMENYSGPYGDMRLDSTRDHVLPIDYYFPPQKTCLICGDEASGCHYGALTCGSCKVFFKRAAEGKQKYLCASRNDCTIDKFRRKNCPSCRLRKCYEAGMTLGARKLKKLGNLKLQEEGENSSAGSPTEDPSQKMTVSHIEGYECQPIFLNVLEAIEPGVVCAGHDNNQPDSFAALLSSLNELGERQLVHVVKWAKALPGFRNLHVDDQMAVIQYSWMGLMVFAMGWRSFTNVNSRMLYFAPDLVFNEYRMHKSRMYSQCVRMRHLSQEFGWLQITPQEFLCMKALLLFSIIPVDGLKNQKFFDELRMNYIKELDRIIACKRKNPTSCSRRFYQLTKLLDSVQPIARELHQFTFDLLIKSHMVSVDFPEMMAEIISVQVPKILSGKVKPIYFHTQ

[2] = target: T2, Progesterone receptor (Rattus norvegicus) (UniProt Q63449); assay: Binding affinity to rat uterus progesterone receptor at 1 uM
T2 sequence (whole entry): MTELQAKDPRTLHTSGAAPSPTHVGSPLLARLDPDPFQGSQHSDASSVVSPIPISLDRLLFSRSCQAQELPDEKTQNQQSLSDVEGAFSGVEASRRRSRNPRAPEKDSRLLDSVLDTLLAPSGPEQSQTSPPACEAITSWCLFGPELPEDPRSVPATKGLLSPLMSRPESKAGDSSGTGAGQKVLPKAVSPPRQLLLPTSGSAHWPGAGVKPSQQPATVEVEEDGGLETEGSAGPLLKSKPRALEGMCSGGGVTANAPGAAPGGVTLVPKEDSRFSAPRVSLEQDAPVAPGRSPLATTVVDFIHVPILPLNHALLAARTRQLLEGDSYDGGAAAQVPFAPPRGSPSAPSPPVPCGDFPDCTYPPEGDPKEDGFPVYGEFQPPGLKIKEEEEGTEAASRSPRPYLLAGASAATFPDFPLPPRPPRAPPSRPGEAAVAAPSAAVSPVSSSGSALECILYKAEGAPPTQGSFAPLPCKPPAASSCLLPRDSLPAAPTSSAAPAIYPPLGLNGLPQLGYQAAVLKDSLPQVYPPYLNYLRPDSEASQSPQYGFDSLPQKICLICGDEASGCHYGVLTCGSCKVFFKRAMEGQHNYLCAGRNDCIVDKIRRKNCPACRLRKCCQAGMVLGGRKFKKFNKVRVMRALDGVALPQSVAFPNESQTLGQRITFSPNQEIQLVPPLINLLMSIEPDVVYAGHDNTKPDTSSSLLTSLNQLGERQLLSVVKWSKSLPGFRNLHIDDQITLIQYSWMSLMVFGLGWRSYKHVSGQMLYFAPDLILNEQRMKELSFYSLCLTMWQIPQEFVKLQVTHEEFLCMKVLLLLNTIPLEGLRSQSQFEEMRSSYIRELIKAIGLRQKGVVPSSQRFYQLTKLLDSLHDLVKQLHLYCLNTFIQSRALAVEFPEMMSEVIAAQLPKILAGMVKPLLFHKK

[3] = target: T2, Progesterone receptor (Rattus norvegicus); assay: Binding affinity to rat uterus progesterone receptor at 0.1 uM
[4] = target: T2, Progesterone receptor (Rattus norvegicus); assay: Binding affinity to rat uterus progesterone receptor at 10 uM
[5] = target: T3, Glucocorticoid receptor (Rattus norvegicus) (UniProt P06536); assay: Binding affinity to rat liver glucocorticoid receptor at 10 uM
T3 sequence (whole entry): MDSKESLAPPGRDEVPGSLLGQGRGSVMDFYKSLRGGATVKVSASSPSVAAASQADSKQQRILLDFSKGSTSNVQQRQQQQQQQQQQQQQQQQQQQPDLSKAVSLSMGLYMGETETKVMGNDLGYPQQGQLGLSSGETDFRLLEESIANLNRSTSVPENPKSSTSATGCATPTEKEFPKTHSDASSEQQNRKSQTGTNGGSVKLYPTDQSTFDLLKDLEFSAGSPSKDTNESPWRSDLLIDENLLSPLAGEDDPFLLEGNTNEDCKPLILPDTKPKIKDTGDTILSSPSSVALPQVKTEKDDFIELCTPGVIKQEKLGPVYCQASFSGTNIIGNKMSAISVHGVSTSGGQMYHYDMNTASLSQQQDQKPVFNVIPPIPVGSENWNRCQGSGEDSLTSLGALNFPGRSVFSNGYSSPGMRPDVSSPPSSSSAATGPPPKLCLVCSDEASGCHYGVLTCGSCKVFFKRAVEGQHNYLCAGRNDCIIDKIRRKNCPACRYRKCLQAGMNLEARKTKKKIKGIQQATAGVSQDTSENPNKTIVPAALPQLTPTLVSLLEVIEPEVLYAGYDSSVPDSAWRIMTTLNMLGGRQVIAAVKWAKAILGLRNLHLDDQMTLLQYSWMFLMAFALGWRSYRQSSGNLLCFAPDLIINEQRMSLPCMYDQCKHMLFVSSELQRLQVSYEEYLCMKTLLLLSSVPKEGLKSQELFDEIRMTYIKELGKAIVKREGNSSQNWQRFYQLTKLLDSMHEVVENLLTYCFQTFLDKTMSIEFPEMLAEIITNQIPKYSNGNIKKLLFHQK
Procedure, shortened: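 Rat liver glucocorticoid receptor competitive binding, reported as % binding. Bound and free steroid are separated by dextran-coated charcoal adsorption instead of protamine sulfate precipitation.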

Activity [3] [%] | Activity [4] [%] | Activity [5] [%] | Structure (SMILES) | Activity [1] [%] | Activity [2] [%]
 |  |  | CC1(C)CC[C@@]2(CC[C@H]3[C@@H]4CCc5ccccc5[C@H]4CC[C@@]32C)OC1=O | 0 | 5
11 | 35 | 24 | CC1(C)CC[C@@]2(CC[C@H]3[C@@H]4CCc5cc(O)ccc5[C@H]4CC[C@@]32C)OC1=O |  | 
